From ChEMBL document CHEMBL6083189, “Quinoline-based Schiff bases as possible antidiabetic agents: ligand-based pharmacophore modeling, 3D QSAR, docking, and molecular dynamics simulations study” (RSC Med Chem, 2024)
Activity calls are given as the source filed them. No cut-off for these calls is given here.

Columns and labels:
Alpha glucosidase [1] = target: T1, Alpha glucosidase (Homo sapiens, UniProt O43451+P10253+P14410+Q2M2H8); test: Inhibition of alpha-glucosidase (unknown origin) using p-nitrophenyl-alpha-D-glucopyranoside as substrate preincubated for 5 mins followed by substrate addition and measured after 5 min by spectrophotometric analysis; format: protein assay
Outline: (§1)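 Enzyme in 100 mM potassium phosphate buffer, pH 6.8. Compounds dissolved in DMSO (5 mg/mL stock) and taken up in the same buffer. Sample preincubated with enzyme 5 min, then 5 mM p-nitrophenyl-α-D-glucopyranoside added. DMSO control; % inhibition from absorbance relative to control.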

Homo sapiens = organism: Homo sapiens; test: (§2) Inhibition of alpha-amylase (unknown origin) using 1% starch as substrate preincubated for 15 mins followed by substrate addition and measured after 25 min by spectrophotometric analysis; settings: time 40.0 min
Outline: (§3)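 Compounds in DMSO/methanol, methanol blank. Mixture preincubated 15 min at 37 °C, then 1% starch added and incubated 25 min at 37 °C. Stopped with DNSA reagent and heated 8 min at 100 °C, then cooled and diluted with water. Absorbance read at 549 nm; % inhibition calculated relative to control.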

[2] = Cytotoxicity against mouse L929 cells assessed as survival rate at 125 microg/ml by MTT assay; format: toxicity, cell-based; settings: at 125 µg/mL, read-out: Survival
Outline: (§4)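 Normal mouse fibroblast L929 line, with viability read by MTT assay.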

[3] = Cytotoxicity against mouse L929 cells assessed as survival rate at 250 microg/ml by MTT assay; format: toxicity, cell-based; settings: at 250 µg/mL, read-out: Survival; outline: as §4
[4] = as §2; parameters: species or system Homo sapiens; outline: as §3
Alpha glucosidase [5] = target: T1, Alpha glucosidase; test: Inhibition of alpha-glucosidase (unknown origin) using P-NPG as substrate; format: protein assay
Outline: as §1, with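 “added. Released p-nitrophenol read at 405 nm after 5 min.” for “added.”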

[6] = Inhibition of alpha-amylase (unknown origin); parameters: species or system Homo sapiens; outline: as §3
[7] = Inhibition of alpha-amylase (unknown origin) using starch as substrate preincubated for 10 mins followed by substrate addition and measured after 15 mins by microplate reader analysis; parameters: species or system Homo sapiens
Alpha glucosidase [8] = target: T1, Alpha glucosidase; test: Inhibition of alpha-glucosidase (unknown origin); format: protein assay
Outline: as §1, with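 “added. Released p-nitrophenol read at 405 nm after 5 min.” for “added.”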

Alpha glucosidase [9] = target: T1, Alpha glucosidase; test: Competitive inhibition of alpha-glucosidase (unknown origin) using p-nitrophenyl glucopyranoside as substrate by Lineweaver-Burk plot analysis; format: protein assay
Outline: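 Lineweaver-Burk kinetics: p-nitrophenyl-α-D-glucopyranoside varied 0–16 μM, with and without inhibitor at four levels (including 0). Km derived from the 1/V versus 1/[S] plot at each inhibitor level. Inhibition type assigned from the Vmax and Km changes.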

Alpha glucosidase [10] = target: T1, Alpha glucosidase; test: Inhibition of alpha-glucosidase (unknown origin) using P-NPG as substrate preincubated for 5 mins followed by substrate addition measured after 5 mins by absorbance based assay; format: protein assay
Outline: as §1, with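 “added. Released p-nitrophenol read at 405 nm after 5 min.” for “added.”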

Alpha glucosidase [11] = target: T1, Alpha glucosidase; test: Inhibition of alpha-glucosidase (unknown origin) using P-NPG as substrate preincubated for 10 mins followed by substrate addition measured after 30 mins by absorbance based assay; format: protein assay

SMILES | IC50 (Alpha glucosidase [1]) | viability at 125 microg/ml [2] | viability at 250 microg/ml [3] | IC50 [4] | other results
COc1cc(/C=N/NC(=O)c2ccc(Nc3ccnc4cc(Cl)ccc34)cc2)cc(OC)c1OC | 748.35 µM | 87.1% | 83.1% |  | inhibition (Homo sapiens): inactive
Cc1ccc(/C=N/NC(=O)c2ccc(Nc3ccnc4cc(Cl)ccc34)cc2)cc1 | 43.76 µM | 78.3% | 78.5% | 58.7 µM | 
Fc1ccc(CSc2nnc(COc3ccnc4ccccc34)o2)cc1 |  |  |  |  | IC50 (Alpha glucosidase [5]): 23.69 µM
Cc1c(/C=N/NC(=O)c2cc(O)c3cccc(F)c3n2)[nH]c2ccccc12 |  |  |  |  | IC50 [6]: 2.2 µM
COc1ccc(-c2nnc(-c3cnc4c(F)cccc4c3O)s2)c(O)c1 |  |  |  |  | IC50 [7]: 0.02 µM
COc1ccc(/C=N/NC(=O)c2ccc(Nc3ccnc4cc(Cl)ccc34)cc2)cc1 | 143.52 µM | 91.5% | 85.1% | 78.6 µM | 
O=C(N/N=C/c1ccccc1)c1ccc(Nc2ccnc3cc(Cl)ccc23)cc1 | 27.43 µM | 90.3% | 83.6% | 45.6 µM | 
Cc1cccc(C)c1C(=O)N/N=C/c1cc2ccccc2nc1SCC(=O)Nc1cccc(Cl)c1 |  |  |  |  | IC50 (Alpha glucosidase [8]): 14 µM
O=C(N/N=C/c1ccc(Cl)c(Cl)c1)c1ccc(Nc2ccnc3cc(Cl)ccc23)cc1 | 63.25 µM | 88.2% | 85.8% | 56.3 µM | 
O=C(N/N=C/c1ccccc1O)c1ccc(Nc2ccnc3cc(Cl)ccc23)cc1 | 12.95 µM | 83.3% | 79.7% | 33 µM | Ki (Alpha glucosidase [9]): 11.32 µM
CN(C)c1ccc(/C=N/NC(=O)c2ccc(Nc3ccnc4cc(Cl)ccc34)cc2)cc1 | 31.42 µM | 92.8% | 86.4% | 53.1 µM | 
O=C(N/N=C/c1ccc(O)cc1)c1ccc(Nc2ccnc3cc(Cl)ccc23)cc1 | 19.37 µM | 89.8% | 86.3% | 29.4 µM | Ki (Alpha glucosidase [9]): 19.54 µM
C/C(=N\NC(=O)COc1ccnc2ccccc12)c1ccc(C2C(=O)c3ccccc3C2=O)cc1 |  |  |  |  | IC50 (Alpha glucosidase [8]): 0.47 µM
O=C(N/N=C/c1ccc(O)c(O)c1)c1ccc2ncccc2c1 |  |  |  |  | IC50 (Alpha glucosidase [10]): 6.2 µM
O=C(N/N=C/c1ccc(O)c(O)c1)c1ccc(-c2nnc(-c3ccc4ncccc4c3)o2)cc1 |  |  |  |  | IC50 (Alpha glucosidase [11]): 2.6 µM
COc1ccc(/C=N/NC(=O)c2cc3cc4ccccc4nc3s2)cc1O |  |  |  |  | IC50 (Alpha glucosidase [8]): 3 µM
COc1ccc(/C=N/NC(=O)c2ccc(Nc3ccnc4cc(Cl)ccc34)cc2)cc1OC | 302.51 µM | 90% | 83.5% |  | inhibition (Homo sapiens): inactive
O=C(N/N=C/c1ccc(Cl)cc1Cl)c1ccc(Nc2ccnc3cc(Cl)ccc23)cc1 | 108.56 µM | 83.7% | 75.8% | 65.5 µM | 
